Measurements as given in ChEMBL document CHEMBL2375313, “Synthesis, in vitro antitumor evaluation and DNA-binding study of novel tetrahydroquinolines and some derived tricyclic and tetracyclic ring systems” (Eur J Med Chem, 2013).
≈ marks a conversion by molar mass, not a printed value. Calls of active or inactive are those of the source. The rule behind the calls is not given here.

Experiments:
MCF7 = test: Cytotoxicity against human MCF7 cells assessed as growth inhibition at 10 uM after 48 hrs by sulphorhodamine B assay; format: functional; conditions: MCF7, 48 h, read-out: GI
Outline: (§1)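 NCI-60 one-dose screen per the NCI Drug Evaluation Branch protocol. Cells given a single 10 µM concentration with 48 h continuous exposure. Growth estimated by sulphorhodamine B protein assay. Result expressed as percentage growth inhibition relative to untreated growth.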

A498 = test: Cytotoxicity against human A498 cells assessed as growth inhibition at 10 uM after 48 hrs by sulphorhodamine B assay; format: functional; conditions: A498, 48 h, read-out: GI; outline: as §1
Hs-578T = test: Cytotoxicity against human Hs578T cells assessed as growth inhibition at 10 uM after 48 hrs by sulphorhodamine B assay; format: functional; conditions: read-out: GI; outline: as §1
NCI/ADR-RES = test: Cytotoxicity against human NCI/ADR-RES cells assessed as growth inhibition at 10 uM after 48 hrs by sulphorhodamine B assay; format: functional; conditions: read-out: GI; outline: as §1
NCI-H522 = test: Cytotoxicity against human NCI-H522 cells assessed as growth inhibition at 10 uM after 48 hrs by sulphorhodamine B assay; format: functional; conditions: NCI-H522, 48 h, read-out: GI; outline: as §1
PC-3 = test: Cytotoxicity against human PC3 cells assessed as growth inhibition at 10 uM after 48 hrs by sulphorhodamine B assay; format: functional; conditions: PC-3, 48 h, read-out: GI; outline: as §1
HOP-92 = test: Cytotoxicity against human HOP92 cells assessed as growth inhibition at 10 uM after 48 hrs by sulphorhodamine B assay; format: functional; conditions: HOP-92, 48 h, read-out: GI; outline: as §1
OVCAR-5 = test: Cytotoxicity against human OVCAR5 cells assessed as growth inhibition at 10 uM after 48 hrs by sulphorhodamine B assay; format: functional; conditions: OVCAR-5, 48 h, read-out: GI; outline: as §1
UACC-62 = test: Cytotoxicity against human UACC62 cells assessed as growth inhibition at 10 uM after 48 hrs by sulphorhodamine B assay; format: functional; conditions: UACC-62, 48 h, read-out: GI; outline: as §1
IGROV-1 = test: Cytotoxicity against human IGROV1 cells assessed as growth inhibition at 10 uM after 48 hrs by sulphorhodamine B assay; format: functional; conditions: IGROV-1, 48 h, read-out: GI; outline: as §1
SK-MEL-5 = test: Cytotoxicity against human SK-MEL-5 cells assessed as growth inhibition at 10 uM after 48 hrs by sulphorhodamine B assay; format: functional; conditions: SK-MEL-5, 48 h, read-out: GI; outline: as §1
[1] = Cytotoxicity against human EKVX cells assessed as growth inhibition at 10 uM after 48 hrs by sulphorhodamine B assay; format: functional; conditions: read-out: GI; outline: as §1
SK-OV-3 = test: Cytotoxicity against human SKOV3 cells assessed as growth inhibition at 10 uM after 48 hrs by sulphorhodamine B assay; format: functional; conditions: SK-OV-3, 48 h, read-out: GI; outline: as §1
CAKI-1 = test: Cytotoxicity against human Caki1 cells assessed as growth inhibition at 10 uM after 48 hrs by sulphorhodamine B assay; format: functional; conditions: CAKI-1, 48 h, read-out: GI; outline: as §1
MDA-MB-435 = test: Cytotoxicity against human MDA-MB-435 cells assessed as growth inhibition at 10 uM after 48 hrs by sulphorhodamine B assay; format: functional; conditions: MDA-MB-435, 48 h, read-out: GI; outline: as §1
MOLT-4 = test: Cytotoxicity against human MOLT4 cells assessed as growth inhibition at 10 uM after 48 hrs by sulphorhodamine B assay; format: functional; conditions: MOLT-4, 48 h, read-out: GI; outline: as §1
HT-29 = test: Cytotoxicity against human HT-29 cells assessed as growth inhibition at 10 uM after 48 hrs by sulphorhodamine B assay; format: functional; conditions: HT-29, 48 h, read-out: GI; outline: as §1
HCT-15 = test: Cytotoxicity against human HCT15 cells assessed as growth inhibition at 10 uM after 48 hrs by sulphorhodamine B assay; format: functional; conditions: HCT-15, 48 h, read-out: GI; outline: as §1
UO-31 = test: Cytotoxicity against human UO31 cells assessed as growth inhibition at 10 uM after 48 hrs by sulphorhodamine B assay; format: functional; conditions: UO-31, 48 h, read-out: GI; outline: as §1
DU-145 = test: Cytotoxicity against human DU145 cells assessed as growth inhibition at 10 uM after 48 hrs by sulphorhodamine B assay; format: functional; conditions: DU-145, 48 h, read-out: GI; outline: as §1
[2] = Binding affinity to DNA (unknown origin) at 5 mg/mL by RP-TLC plate analysis
Outline: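 Reversed-phase C18 TLC plates pre-developed in methanol/water 8:2. Compound spotted at origin (5 mg/mL in methanol), then DNA (1 mg/mL in water/methanol 8:2) applied at the same spot. Plates developed in the same eluent; DNA located by anisaldehyde spray (blue). Ethidium bromide as positive control.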

T47D = test: Cytotoxicity against human T47D cells assessed as growth inhibition at 10 uM after 48 hrs by sulphorhodamine B assay; format: functional; conditions: read-out: GI; outline: as §1
RXF 393 = test: Cytotoxicity against human RXF393 cells assessed as growth inhibition at 10 uM after 48 hrs by sulphorhodamine B assay; format: functional; conditions: RXF 393, 48 h, read-out: GI; outline: as §1
ACHN = test: Cytotoxicity against human ACHN cells assessed as growth inhibition at 10 uM after 48 hrs by sulphorhodamine B assay; format: functional; conditions: read-out: GI; outline: as §1
RPMI-8226 = test: Cytotoxicity against human RPMI8226 cells assessed as growth inhibition at 10 uM after 48 hrs by sulphorhodamine B assay; format: functional; conditions: RPMI-8226, 48 h, read-out: GI; outline: as §1
K562 = test: Cytotoxicity against human K562 cells assessed as growth inhibition at 10 uM after 48 hrs by sulphorhodamine B assay; format: functional; conditions: K562, 48 h, read-out: GI; outline: as §1
M14 = test: Cytotoxicity against human M14 cells assessed as growth inhibition at 10 uM after 48 hrs by sulphorhodamine B assay; format: functional; conditions: M14, 48 h, read-out: GI; outline: as §1
HCT-116 = test: Cytotoxicity against human HCT116 cells assessed as growth inhibition at 10 uM after 48 hrs by sulphorhodamine B assay; format: functional; conditions: HCT-116, 48 h, read-out: GI; outline: as §1
OVCAR-4 = test: Cytotoxicity against human OVCAR4 cells assessed as growth inhibition at 10 uM after 48 hrs by sulphorhodamine B assay; format: functional; conditions: OVCAR-4, 48 h, read-out: GI; outline: as §1
SF-268 = test: Cytotoxicity against human SF268 cells assessed as growth inhibition at 10 uM after 48 hrs by sulphorhodamine B assay; format: functional; conditions: SF-268, 48 h, read-out: GI; outline: as §1
SNB-19 = test: Cytotoxicity against human SNB19 cells assessed as growth inhibition at 10 uM after 48 hrs by sulphorhodamine B assay; format: functional; conditions: SNB-19, 48 h, read-out: GI; outline: as §1
[3] = Displacement of methyl green from DNA (unknown origin) after 24 hrs
Outline: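 DNA-methyl green complex was stirred in 0.05 M Tris-HCl pH 7.5 with 7.5 mmol MgSO4 at 37 °C for 24 h. Compound was dried down from EtOH in tubes and the DNA-methyl green solution added. A630 was read initially and after 24 h dark incubation at room temperature, corrected and normalized to untreated complex. IC50 is the concentration giving a 50% absorbance decrease; mean ± SD, n = 6.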

A549 = test: Cytotoxicity against human A549 cells assessed as growth inhibition at 10 uM after 48 hrs by sulphorhodamine B assay; format: functional; conditions: A549, 48 h, read-out: GI; outline: as §1
SNB-75 = test: Cytotoxicity against human SNB75 cells assessed as growth inhibition at 10 uM after 48 hrs by sulphorhodamine B assay; format: functional; conditions: SNB-75, 48 h, read-out: GI; outline: as §1
NCI-H23 = test: Cytotoxicity against human NCI-H23 cells assessed as growth inhibition at 10 uM after 48 hrs by sulphorhodamine B assay; format: functional; conditions: NCI-H23, 48 h, read-out: GI; outline: as §1
SR = test: Cytotoxicity against human SR cells assessed as growth inhibition at 10 uM after 48 hrs by sulphorhodamine B assay; format: functional; conditions: read-out: GI; outline: as §1
CCRF-CEM = test: Cytotoxicity against human CCRF-CEM cells assessed as growth inhibition at 10 uM after 48 hrs by sulphorhodamine B assay; format: functional; conditions: read-out: GI; outline: as §1
LOX IMVI = test: Cytotoxicity against human LOXIMVI cells assessed as growth inhibition at 10 uM after 48 hrs by sulphorhodamine B assay; format: functional; conditions: read-out: GI; outline: as §1
U-251 = test: Cytotoxicity against human U251 cells assessed as growth inhibition at 10 uM after 48 hrs by sulphorhodamine B assay; format: functional; conditions: U-251, 48 h, read-out: GI; outline: as §1
SF-295 = test: Cytotoxicity against human SF295 cells assessed as growth inhibition at 10 uM after 48 hrs by sulphorhodamine B assay; format: functional; conditions: SF-295, 48 h, read-out: GI; outline: as §1
HL-60(TB) = test: Cytotoxicity against human HL-60(TB) cells assessed as growth inhibition at 10 uM after 48 hrs by sulphorhodamine B assay; format: functional; conditions: HL-60, 48 h, read-out: GI
Outline: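 NCI-60 one-dose primary screen run to the Drug Evaluation Branch protocol. Cells are exposed to a single 10 µM concentration for 48 h continuously, and growth is read by SRB protein assay. Data are reported as percent growth of treated cells, expressed as % growth inhibition.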

SK-MEL-2 = test: Cytotoxicity against human SK-MEL-2 cells assessed as growth inhibition at 10 uM after 48 hrs by sulphorhodamine B assay; format: functional; conditions: SK-MEL-2, 48 h, read-out: GI; outline: as §1

CC1CCCc2c1nc1[nH]c(=S)nc(N)c1c2-c1ccc(Cl)cc1 (centres undefined)
inhibition of growth at 10 µM (MCF7): 10.4%
inhibition of growth at 10 µM (A498): 11.5%
inhibition of growth at 10 µM (Hs-578T): < 10%
inhibition of growth at 10 µM (NCI/ADR-RES): < 10%
inhibition of growth at 10 µM (NCI-H522): 10%
inhibition of growth at 10 µM (PC-3): 56.7%
inhibition of growth at 10 µM (HOP-92): < 10%
inhibition of growth at 10 µM (OVCAR-5): < 10%
inhibition of growth at 10 µM (UACC-62): 15.8%
inhibition of growth at 10 µM (IGROV-1): 10%
inhibition of growth at 10 µM (SK-MEL-5): 10.3%
inhibition of growth at 10 µM [1]: 14.5%
inhibition of growth at 10 µM (SK-OV-3): < 10%
inhibition of growth at 10 µM (CAKI-1): 31.3%
inhibition of growth at 10 µM (MDA-MB-435): < 10%
inhibition of growth at 10 µM (MOLT-4): 26.2%
inhibition of growth at 10 µM (HT-29): < 10%
inhibition of growth at 10 µM (HCT-15): 14.3%
inhibition of growth at 10 µM (UO-31): < 10%
inhibition of growth at 10 µM (DU-145): < 10%
Activity [2]: Active
inhibition of growth at 10 µM (T47D): 15.2%
inhibition of growth at 10 µM (RXF 393): < 10%
inhibition of growth at 10 µM (ACHN): < 10%
inhibition of growth at 10 µM (RPMI-8226): 37%
inhibition of growth at 10 µM (K562): 15%
inhibition of growth at 10 µM (M14): < 10%
inhibition of growth at 10 µM (HCT-116): 10.5%
inhibition of growth at 10 µM (OVCAR-4): < 10%
inhibition of growth at 10 µM (SF-268): 18.8%
inhibition of growth at 10 µM (SNB-19): 10%
IC50 [3]: 0.151 µg/mL (≈ 0.423 µM)
inhibition of growth at 10 µM (A549): < 10%
inhibition of growth at 10 µM (SNB-75): 10.2%
inhibition of growth at 10 µM (NCI-H23): 10.1%
inhibition of growth at 10 µM (SR): 25.8%
inhibition of growth at 10 µM (CCRF-CEM): 28.8%
inhibition of growth at 10 µM (LOX IMVI): < 10%
inhibition of growth at 10 µM (U-251): < 10%
inhibition of growth at 10 µM (SF-295): < 10%
inhibition of growth at 10 µM (HL-60(TB)): 10%
inhibition of growth at 10 µM (SK-MEL-2): 11.4%

CC[n+]1c(-c2ccccc2)c2cc(N)ccc2c2ccc(N)cc21.[Br-] [HOMIDIUM BROMIDE]
Activity [2]: Active
IC50 [3]: 0.004 µg/mL
